Data reported in ChEMBL document CHEMBL4152184, “NB 06: From a simple lysosomotropic aSMase inhibitor to tools for elucidating the role of lysosomes in signaling apoptosis and LPS-induced inflammation” (Eur J Med Chem, 2018).
Calls of active or inactive are those of the source. The rule behind the calls is not given here.

Assays:
PBMC [1] = assay: Inhibition of mmLDL-stimulated apoptosis in human PBMC assessed as apoptotic cells at 2 uM preincubated for 30 mins followed by mmLDL stimulation measured after 4 hrs by YO-PRO-1/Hoechst 33342 staining based assay (reference value: 100%); assay type: functional; parameters: scale not given: the % may be the effect or the level left
Summary of the method: (§1)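 PBMC pre-incubated 30 min with 2 μM compound, then stimulated with mmLDL (27 μg/mL; line 5) or TNFalpha (3 ng/mL; line 1) for 4 h. Apoptotic cells stained with YO-PRO-1 and all cells with Hoechst 33342. Each plate had control, stimulus, compound alone and compound plus stimulus; n = 3. Values are on a 0% (untreated control, corrected for spontaneous apoptosis) to 100% (stimulus alone) scale; means ± SE.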

PBMC [2] = assay: Inhibition of TNFalpha-stimulated apoptosis in human PBMC assessed as apoptotic cells at 2 uM preincubated for 30 mins followed by TNFalpha stimulation measured after 4 hrs by YO-PRO-1/Hoechst 33342 staining based assay relative to control; assay type: functional; parameters: scale not given: the % may be the effect or the level left; summary of the method: as §1
[3] = molecular target: T1, Sphingomyelin phosphodiesterase (Homo sapiens, UniProt P17405); assay: Inhibition of mmLDL-stimulated acid sphingomyelinase in human PBMC lysates using BODIPY FL C5-sphingomyelin as substrate preincubated for 30 mins followed by mmLDL stimulation measured after 2 hrs by HPLC method
T1 sequence (P17405 whole entry): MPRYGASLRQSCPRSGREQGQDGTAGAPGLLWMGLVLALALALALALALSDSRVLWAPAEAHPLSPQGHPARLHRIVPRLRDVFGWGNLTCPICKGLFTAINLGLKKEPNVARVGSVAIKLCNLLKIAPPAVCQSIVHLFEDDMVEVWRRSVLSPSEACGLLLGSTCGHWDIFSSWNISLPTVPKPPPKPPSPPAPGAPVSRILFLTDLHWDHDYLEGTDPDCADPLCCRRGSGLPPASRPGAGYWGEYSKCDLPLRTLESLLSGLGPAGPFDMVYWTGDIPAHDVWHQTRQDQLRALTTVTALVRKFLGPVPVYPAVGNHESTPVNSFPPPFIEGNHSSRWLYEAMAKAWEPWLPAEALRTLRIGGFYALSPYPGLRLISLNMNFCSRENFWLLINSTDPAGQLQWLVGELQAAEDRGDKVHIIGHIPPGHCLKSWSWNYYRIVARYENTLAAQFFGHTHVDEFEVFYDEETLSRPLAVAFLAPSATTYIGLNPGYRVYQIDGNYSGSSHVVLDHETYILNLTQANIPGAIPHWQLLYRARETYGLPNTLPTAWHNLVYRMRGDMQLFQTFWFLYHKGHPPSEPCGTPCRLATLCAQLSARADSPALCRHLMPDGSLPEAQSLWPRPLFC

[4] = molecular target: T2, Sphingomyelin phosphodiesterase (Homo sapiens) (UniProt P17405); assay: Inhibition of mmLDL-stimulated acid sphingomyelinase in human PBMC lysates assessed as enzyme residual activity at 25 uM using BODIPY FL C5-sphingomyelin as substrate preincubated for 30 mins followed by mmLDL stimulation measured after 2 hrs by HPLC method
T2 sequence (whole entry): T1 sequence (P17405 whole entry)

[5] = molecular target: T2, Sphingomyelin phosphodiesterase (Homo sapiens); assay: Inhibition of mmLDL-stimulated acid sphingomyelinase in human PBMC lysates at 0.5 to 50 uM preincubated for 30 mins followed by mmLDL stimulation measured after 4 hrs by YO-PRO-1/Hoechst 33342 staining based assay

| Compound | Activity (PBMC [1]) | Activity (PBMC [2]) | IC50 [3] | Activity [4] | inhibition [5] |
| --- | --- | --- | --- | --- | --- |
| COc1ccc(CCN(C)CCCN2c3ccccc3Oc3ccccc32)cc1 | 25% | 43% |  |  |  |
| COc1ccc(CC(=O)N(C)CCCn2c3ccccc3c3ccccc32)cc1 | 100% |  | > 250 µM |  |  |
| COc1ccc(Cn2c3ccccc3c3ccccc32)cc1 | 14% | 30% | 156 µM |  |  |
| COc1ccc(Cn2c(=O)[nH]c3ccccc3c2=O)cc1 | 57% | 59% | > 250 µM |  |  |
| CNCCCN1c2ccccc2CCc2ccccc21 |  |  |  | 20% |  |
| COc1ccc(CCN(C)CCCn2ccc3ccccc32)cc1 | 84% |  | 21 µM |  |  |
| COc1ccc(CCN(C)CCCN2c3ccccc3CCc3ccccc32)cc1 | 36% | 30% |  |  |  |
| COc1ccc(CCN(C)CCCN2c3ccccc3Sc3ccccc32)cc1 | 100% |  | 9 µM |  |  |
| COc1ccc(CCN(C)CCN2c3ccccc3Sc3ccccc32)cc1 | 25% | 25% |  |  |  |
| COc1ccc(CCN(C)CCC=C2c3ccccc3CCc3ccccc32)cc1 | 10% |  | 10 µM |  |  |
| COc1ccc(CN(C)CCCn2c3ccccc3c3ccccc32)cc1 | 17% |  |  |  |  |
| CN(C)CCCN1c2ccccc2CCc2ccccc21 [IMIPRAMINE] | 15% | 16% | 5 µM |  |  |
| COc1ccc(CCN2CCCn3c4c(c5ccccc53)CCCC42)cc1 (stereo not given) | 25% |  | 15 µM |  |  |
| COc1ccc(CCN(C)CCCN(c2ccccc2)c2ccccc2)cc1OC | 59% |  |  |  |  |
| COc1ccc(CCN(C)CCCN2c3ccccc3CCc3ccccc32)cc1OC | 73% |  | 31 µM |  |  |
| COc1ccc(CCNCCNc2cccc3ccccc23)cc1OC | 65% |  | 112 µM |  |  |
| COc1ccc(CCN(C)CCCN(c2ccccc2)c2ccccc2)cc1 | 35% |  | > 250 µM |  |  |
| COc1ccc(CCNCCCNC2c3ccccc3CCc3ccccc32)cc1OC | 43% |  | 39 µM |  |  |
| COc1ccc(CCN(Cc2ccccc2)c2ccccn2)cc1 | 85% |  | > 250 µM |  |  |
| COc1cc(CCN(C)CCCn2c3ccccc3c3ccccc32)c(OC)cc1CCN(C)CCCn1c2ccccc2c2ccccc21 | 7% |  | 10 µM |  | Active |
| CN(C)CCCN1c2ccccc2Sc2ccc(Cl)cc21 [CHLORPROMAZINE] |  |  | 11 µM |  |  |
| COc1ccc(CCN(C)CCCN2c3ccccc3Sc3ccccc32)cc1OC | 52% |  | 16 µM |  |  |
| COc1ccc(CCN(C)CCCN2C(=O)COc3ccccc32)cc1 |  |  | 38 µM |  |  |
| COc1ccc(CCN(C)CCCN2c3ccccc3Sc3ccc(Cl)cc32)cc1 | 71% |  |  |  |  |
| COc1ccc(CCNCc2cccc3ccccc23)cc1OC | 86% |  | 96 µM |  |  |

| Compound | Activity (PBMC [1]) | Activity (PBMC [2]) | IC50 [3] | Activity [4] | inhibition [5] |
| --- | --- | --- | --- | --- | --- |
| COc1ccc(CCNCCNc2cccc3ccccc23)cc1 | 87% |  | 116 µM |  |  |
| COc1ccc(CCN(C)CCCN2Cc3ccccc3CCc3ccccc32)cc1 | 8% | 2% | 17 µM |  |  |
| COc1ccc(CC(=O)N(C)CCN2c3ccccc3CCc3ccccc32)cc1 | 94% | 90% | > 250 µM |  |  |
| COc1ccc(CCN2CCn3c4c(c5ccccc53)CCCC42)cc1 (stereo not given) | 19% |  | > 250 µM |  |  |
| COc1ccc(CCN(C)CCCN2c3ccccc3Sc3ccc(Cl)cc32)cc1OC | 31% | 18% | 12 µM |  |  |
| COc1ccc(CCN(C)CCC=C2c3ccccc3CCc3ccccc32)cc1OC | 79% |  | 10 µM |  |  |
| COc1ccc(CCN2[C@H](C)CN(CCCn3c4ccccc4c4ccccc43)C[C@@H]2C)cc1 | 25% | 0% |  |  |  |
| COc1ccc(CCN2CCCN(C3c4ccccc4CCc4ccccc43)C2)cc1 | 27% | 17% |  |  |  |
| COc1ccc(CCN(C)C(F)(F)C(F)(F)C(F)(F)C(F)(F)n2c3ccccc3c3ccccc32)cc1 | 80% |  | > 250 µM |  |  |
| COc1ccc(CCN(C)CCCn2c3ccccc3c3ccccc32)cc1OC | 24% | 41% | 14 µM |  |  |
| COc1ccc(CC(=O)N(C)CCCN2c3ccccc3Sc3ccc(Cl)cc32)cc1OC | 41% |  | > 250 µM |  |  |
| COc1ccc(CCN2CCN(CCn3c4ccccc4c4ccccc43)CC2)cc1 | 14% | 16% |  |  |  |
| COc1ccc(CCN2[C@H](C)CN(CCCn3c4ccccc4c4ccccc43)C[C@@H]2C)cc1OC | 35% |  | 141 µM |  |  |
| COc1ccc(CCN(C)CCN2c3ccccc3Sc3ccccc32)cc1OC | 72% |  |  |  |  |
| COc1ccc(CCN(C)CCN2c3ccccc3CCc3ccccc32)cc1 | 49% | 35% | 17 µM |  |  |
| COc1ccc(CCNCCCNC2c3ccccc3CCc3ccccc32)cc1 |  |  | 17 µM |  |  |
| COc1ccc(CCNCc2cccc3ccccc23)cc1 | 100% |  | 240 µM |  |  |
| COc1ccc(CCN(C)CCN2c3ccccc3CCc3ccccc32)cc1OC | 30% | 58% |  |  |  |
| COc1ccc(CCN2[C@H](C)CN(CCCN3c4ccccc4Oc4ccccc43)C[C@@H]2C)cc1 | 10% |  | 43 µM |  |  |
| COc1ccc(CCN(C)CCCN2c3ccccc3Oc3ccccc32)cc1OC | 36% |  | 13 µM |  |  |
| COc1ccc(Cn2c(=O)c3ccccc3n(Cc3ccc(OC)cc3)c2=O)cc1 | 4% |  | > 250 µM |  |  |
| COc1ccc(CN2C(=O)COc3ccccc32)cc1 | 100% |  | > 250 µM |  |  |
| COc1ccc(CC(=O)N(C)CCCN2c3ccccc3CCc3ccccc32)cc1 | 69% |  | 107 µM |  |  |
| COc1ccc(CCN(C)CCn2c3ccccc3c3ccccc32)cc1 | 9% | 55% | 6 µM |  |  |
